Inhibition data for 7 molecules are collected here from ChEMBL document CHEMBL1817614, “Inhibitory effects of chalcone glycosides isolated from Brassica rapa L. 'hidabeni' and their synthetic derivatives on LPS-induced NO production in microglia” (Bioorg Med Chem, 2011).

Activity calls are given as the source filed them. No cut-off for these calls is given here.

For test [1], the system named is HAPI. Kind of test: Antiinflammatory activity in rat HAPI cells assessed as inhibition of LPS-induced iNOS mRNA expression at 50 uM treated 30 mins before LPS challenge measured after 6 hrs by RT-PCR analysis. Format: functional, cell-based. In short, it runs like this: (§1)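 HAPI cells were seeded in 1% FCS DMEM and treated the next day. Compound (50 µM) was present 30 min before and during LPS (100 ng/mL) for 6 h. RT-PCR used GAPDH normalization. IFN-β ran 35 cycles with anneal at 54 °C; IL-1β ran 30 cycles with anneal at 58 °C. Data are % of LPS alone, mean SEM, n = 3.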

Test [2] deals with HAPI. Kind of test: Antiinflammatory activity in rat HAPI cells assessed as inhibition of LPS-induced nitric oxide production at 50 uM treated 30 mins before LPS challenge measured after 24 hrs by Griess method. Format: functional, cell-based. An outline of the steps:
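About 1.0 × 10⁵ HAPI cells per well were seeded in 1% FCS DMEM. The next day, compound (50 µM) was present 30 min before and during LPS (100 ng/mL) for 24 h. Medium nitrite was read by Griess kit. Data are fold induction vs untreated cells, mean SD, n = 3 or 4.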

The test system of test [3] is HAPI. Description: Antiinflammatory activity in rat HAPI cells assessed as inhibition of IFN-gamma-induced iNOS mRNA expression at 50 uM treated 30 mins before LPS challenge measured after 8 hrs by RT-PCR analysis. Format: functional, cell-based. In short, it runs like this: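 HAPI rat microglia were grown in DMEM with 10% heat-inactivated FCS at 37 °C. Compound (50 µM) was added 30 min before and kept during IFN-γ (100 ng/mL) for 8 h. Total RNA was taken for RT-PCR, gel densitometry and normalization to GAPDH. Data are % of IFN-γ alone, mean SEM, n = 3.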

Test [4] has as its system HAPI. Kind of test: Inhibition of LPS-induced NF-kappaB nuclear translocation in rat HAPI cell nuclear extracts at 50 uM treated 30 mins before LPS challenge measured after 3 hrs by immunoblot analysis. Format: cell-based. An outline of the steps: (§2)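 Compound (50 µM) or vehicle was given 30 min before LPS (100 ng/mL) for 3 h. Nuclear extracts were made by NP-40 lysis and 0.4 M NaCl HEPES pH 7.8 extraction. Extract (10 µg) was immunoblotted for NF-κB p65 or STAT1 (1:1,000), with ABC chemiluminescence detection. Blots shown represent three experiments.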

The subject of test [5] is HAPI. Description: Antiinflammatory activity in rat HAPI cells assessed as inhibition of LPS-induced IL1-beta mRNA expression at 50 uM treated 30 mins before LPS challenge measured after 6 hrs by RT-PCR analysis. Format: functional, cell-based. In short, it runs like this:
as §1

The test system of test [6] is HAPI. Description: Inhibition of LPS-induced JNK phosphorylation in rat HAPI cell lysates at 50 uM treated 30 mins before LPS challenge measured after 1 hr by immunoblot analysis. Format: cell-based. In short, it runs like this:
(§3)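 Compound (50 µM) or vehicle was given 30 min before LPS (100 ng/mL) for 1 h. Whole-cell lysates were made in Tris pH 7.4 Triton buffer with phosphatase inhibitors. Lysate (40 µg) was run on SDS-PAGE and immunoblotted with phospho-specific and total MAPK antibodies (1:1,000), biotin secondary/ABC and chemiluminescence. Blots shown represent three experiments.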
(A western blot detects proteins with antibodies after separation by electrophoresis.)

In test [7] the test system is HAPI. Kind of test: Inhibition of LPS-induced STAT1 nuclear translocation in rat HAPI cell nuclear extracts at 50 uM treated 30 mins before LPS challenge measured after 3 hrs by immunoblot analysis. Format: cell-based. In short, it runs like this:
as §2

The test system of test [8] is HAPI. Description: Inhibition of LPS-induced STAT1 phosphorylation in rat HAPI cell lysates at 50 uM treated 30 mins before LPS challenge measured after 3 hrs by immunoblot analysis.
In test [9] the test system is HAPI. Kind of test: Antiinflammatory activity in rat HAPI cells assessed as inhibition of LPS-induced IFN-R mRNA expression at 50 uM treated 30 mins before LPS challenge measured after 6 hrs by RT-PCR analysis. Format: functional, cell-based. In short, it runs like this:
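Cells were seeded in 1% FCS DMEM and treated the next day. Compound (50 µM) was present 30 min before and during LPS (100 ng/mL) for 6 h. IFN-R RT-PCR ran 35 cycles with anneal at 55 °C and was normalized to GAPDH. Data are fold change vs untreated cells, mean SEM, n = 3.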

Test [10] concerns HAPI. Kind of test: Inhibition of LPS-induced ERK phosphorylation in rat HAPI cell lysates at 50 uM treated 30 mins before LPS challenge measured after 1 hr by immunoblot analysis. Format: cell-based. An outline of the steps:
as §3

Test [11] relates to HAPI. Description: Inhibition of LPS-induced p38 phosphorylation in rat HAPI cell lysates at 50 uM treated 30 mins before LPS challenge measured after 1 hr by immunoblot analysis. Format: cell-based. In short, it runs like this: as §3

Regarding `COc1cc(C(C)=O)cc(OC)c1O[C@@H]1O[C@H](CO)[C@@H](O)[C@H](O)[C@H]1O`, the inhibition entry in the test with HAPI [1] is “Active”.

Consider `COc1cc(C(=O)/C=C/c2ccc(O)cc2)ccc1O[C@@H]1O[C@H](CO)[C@@H](O)[C@H](O)[C@H]1O`, for which the inhibition result with HAPI [2] and in the test on HAPI [1] was “Active” in each case.

In the case of `CC1=CC(=O)CC(C)(C)[C@@]1(O)/C=C/[C@H](C)O[C@@H]1O[C@H](CO)[C@@H](O)[C@H](O)[C@H]1O`, the inhibition entry in the test on HAPI [1] was “Active”.

`COc1cc(C(=O)/C=C/c2ccc(O[C@@H]3O[C@H](CO)[C@@H](O)[C@H](O)[C@H]3O)cc2)ccc1O[C@@H]1O[C@H](CO)[C@@H](O)[C@H](O)[C@H]1O`: the inhibition result with HAPI [1] is “Active”.

As to `CC(=O)c1ccc(O[C@@H]2O[C@H](CO)[C@@H](O)[C@H](O)[C@H]2O)cc1`, in the test with HAPI [1], the inhibition entry was “Active”.

Take `COc1cc(C(=O)/C=C/c2ccccc2)ccc1O[C@@H]1O[C@H](CO)[C@@H](O)[C@H](O)[C@H]1O`: the inhibition result in the test on HAPI [3], with HAPI [2] and in the test on HAPI [1] was “Active” in each case.

For the molecule `COc1ccc(/C=C/C(=O)c2ccc(O[C@@H]3O[C@H](CO)[C@@H](O)[C@H](O)[C@H]3O)c(OC)c2)cc1`, the inhibition result in the test on HAPI [4], in the test with HAPI [6], in the test on HAPI [9], in the test on HAPI [10] and with HAPI [11] was “inactive” in each case. Also, the inhibition result with HAPI [5], with HAPI [7], in the test with HAPI [8], with HAPI [3], in the test on HAPI [2] and in the test on HAPI [1] was “Active” throughout.
